{
  "source": "ChEMBL document CHEMBL3526018",
  "about": "“Metabolites of PPI-2458, a selective, irreversible inhibitor of methionine aminopeptidase-2: structure determination and in vivo activity” (Drug Metab Dispos, 2013)",
  "key": {"Cytochrome P450 3A4": {"target": "Cytochrome P450 3A4 (Homo sapiens, UniProt P08684)", "sequence (P08684 whole entry)": "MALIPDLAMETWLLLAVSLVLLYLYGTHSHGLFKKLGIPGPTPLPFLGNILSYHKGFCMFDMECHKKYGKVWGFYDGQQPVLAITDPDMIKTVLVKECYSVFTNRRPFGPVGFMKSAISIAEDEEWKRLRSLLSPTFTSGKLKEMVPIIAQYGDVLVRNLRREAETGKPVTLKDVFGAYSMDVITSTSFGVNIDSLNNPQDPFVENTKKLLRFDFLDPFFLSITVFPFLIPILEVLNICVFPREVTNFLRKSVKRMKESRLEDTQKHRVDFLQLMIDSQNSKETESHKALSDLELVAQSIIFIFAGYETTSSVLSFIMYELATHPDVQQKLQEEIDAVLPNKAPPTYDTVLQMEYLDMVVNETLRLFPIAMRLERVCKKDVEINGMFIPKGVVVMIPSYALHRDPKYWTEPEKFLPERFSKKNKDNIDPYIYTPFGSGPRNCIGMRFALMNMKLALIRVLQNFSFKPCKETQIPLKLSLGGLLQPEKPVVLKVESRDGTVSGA", "experiment": "Inhibition of CYP3A4 activity in human liver microsomes using testosterone as a substrate by LC/MS analysis", "type": "ADME"}, "[1]": {"target": "Methionine aminopeptidase 2 (Homo sapiens) (UniProt P50579)", "sequence (P50579 2-478 limits assumed)": "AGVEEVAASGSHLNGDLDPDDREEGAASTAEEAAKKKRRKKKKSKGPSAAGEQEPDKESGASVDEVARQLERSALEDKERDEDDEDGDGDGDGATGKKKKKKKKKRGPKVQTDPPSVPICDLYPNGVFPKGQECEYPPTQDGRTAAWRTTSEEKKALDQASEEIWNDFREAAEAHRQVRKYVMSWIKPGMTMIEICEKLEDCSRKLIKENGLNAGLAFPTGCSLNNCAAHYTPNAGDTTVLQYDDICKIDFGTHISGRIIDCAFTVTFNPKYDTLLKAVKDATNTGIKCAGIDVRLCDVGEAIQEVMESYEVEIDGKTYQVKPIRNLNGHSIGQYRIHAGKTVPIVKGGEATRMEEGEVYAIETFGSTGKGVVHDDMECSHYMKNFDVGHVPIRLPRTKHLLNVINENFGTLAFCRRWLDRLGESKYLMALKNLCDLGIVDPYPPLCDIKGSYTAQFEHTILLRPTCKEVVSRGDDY", "experiment": "Inhibition of human MetAP2 assessed as remaining enzyme activity after 8 hrs", "set-up": "concentration or dose not given beside the values", "summary_of_the_method": "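The hMetAP2 assay follows the fraction of active enzyme remaining during an 8 h incubation with inhibitor, relative to an enzyme-only control.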"}, "[2]": {"experiment": "Tmax in non-Hodgkin lymphoma patient at 15 mg, po alternate days for 21 days", "type": "ADME, organism-based", "settings": "human, in vivo", "summary_of_the_method": "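Non-Hodgkin lymphoma patients given oral capsules every other day for 21 days. Plasma sampled predose and at 15, 30 min and 1, 2, 3, 4, 6, 8, 24, 48 h after the first dose. Protein precipitated, extract reconstituted, parent and metabolites quantified by validated LC-MS/MS. CL/F and Vss/F derived from the administered dose.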"}, "[3]": {"experiment": "AUC (0 to infinity) in non-Hodgkin lymphoma patient at 15 mg, po alternate days for 21 days", "type": "ADME, organism-based", "set-up": "dose 15 mg, route oral, time infinity", "settings": "human, in vivo", "summary_of_the_method": "(§1)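 Oral PPI-2458 given every other day to lymphoma patients. Plasma sampled pre-dose and at 15 min, 30 min, 1, 2, 3, 4, 6, 8, 24 and 48 h after the first dose. Parent and metabolites were measured by LC-MS/MS after protein precipitation, evaporation and reconstitution. CL/F was computed only for parent and summed analytes. For metabolites, t1/2 is an apparent first-phase value.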"}, "[4]": {"experiment": "Half life in non-Hodgkin lymphoma patient at 15 mg, po alternate days for 21 days", "type": "ADME, organism-based", "settings": "human, in vivo", "summary_of_the_method": "as §1"}, "Liver microsome [5]": {"system": "Liver microsome", "experiment": "Metabolic stability in human liver microsomes assessed as retention time of ((3R,4S,5S,6R)-4-((2R,3R)-3-((E)-4-hydroxy-3-methylbut-2-en-1-yl)-2-methyloxiran-2-yl)-5-methoxy-1-oxaspiro[2.5]octan-6-yl((R)-1-amino-3-methyl-1-oxobutan-2-yl)carbamate) at 5 mM by LC/MS analysis", "type": "ADME", "settings": "5000 µM", "summary_of_the_method": "(§2)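 Liver microsomes (pooled male/female) in 100 mM KPO4 pH 7.4 with PPI-2458 (5 mM stock), pre-incubated 5 min at 37°C, then 10 mM NADPH added; 20 min at 37°C with shaking. Time-zero and no-NADPH controls. Quenched with CH3CN; supernatant dried and redissolved in water. Analysed by LC-MS, ESI+ full scan 300–800 amu, C18 column, 10→50% B gradient.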"}, "Liver microsome [6]": {"system": "Liver microsome", "experiment": "Metabolic stability in dog liver microsomes assessed as retention time of ((3R,4S,5S,6R)-4-((2R,3R)-3-(((R)-3,3-dimethyloxiran-2-yl)methyl)-2-methyloxiran-2-yl)-5-methoxy-1-oxaspiro[2.5]octan-6-yl ((R)-1-amino-3-methyl-1-oxobutan-2-yl)carbamate) at 5 mM by LC/MS analysis", "type": "ADME, Canis lupus familiaris", "settings": "5000 µM"}, "Liver microsome [7]": {"system": "Liver microsome", "experiment": "Metabolic stability in dog liver microsomes assessed as retention time of ((3R,4S,5S,6R)-4-((2R,3R)-3-(((S)-3,3-dimethyloxiran-2-yl)methyl)-2-methyloxiran-2-yl)-5-methoxy-1-oxaspiro[2.5]octan-6-yl ((R)-1-amino-3-methyl-1-oxobutan-2-yl)carbamate) at 5 mM by LC/MS analysis", "type": "ADME, Canis lupus familiaris", "settings": "5000 µM"}, "Liver microsome [8]": {"system": "Liver microsome", "experiment": "Metabolic stability in dog liver microsomes assessed as retention time of ((3R,4S,5S,6R)-4-((2R,3R)-3-((E)-4-hydroxy-3-methylbut-2-en-1-yl)-2-methyloxiran-2-yl)-5-methoxy-1-oxaspiro[2.5]octan-6-yl((R)-1-amino-3-methyl-1-oxobutan-2-yl)carbamate) at 5 mM by LC/MS analysis", "type": "ADME, Canis lupus familiaris", "settings": "5000 µM"}, "Rattus norvegicus [9]": {"system": "Rattus norvegicus", "experiment": "Inhibition of MetAP2 level in Sprague-Dawley rat lung assessed as free enzyme level at 0.3 mg/kg, po by ELISA", "type": "functional, organism-based", "set-up": "dose 0.3 mg/kg", "summary_of_the_method": "(§3)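 Male Sprague-Dawley rats (200-225 g, n=3 per group) were dosed once IV at 0.3 mg/kg or PO at 0.3 or 3.0 mg/kg, in 11% HPCD in water. Blood, liver, lung, thymus and pooled non-mesenteric lymph nodes were taken at ~24 h and lysed or homogenized with NP-40. Free MetAP2 was measured by ELISA and expressed as % of vehicle.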"}, "Liver [10]": {"system": "Liver", "experiment": "Metabolic stability in mouse liver microsomes assessed as retention time of ((3R,4S,5S,6R)-4-((2R,3R)-3-(((S)-3,3-dimethyloxiran-2-yl)methyl)-2-methyloxiran-2-yl)-5-methoxy-1-oxaspiro[2.5]octan-6-yl ((R)-1-amino-3-methyl-1-oxobutan-2-yl)carbamate) at 5 mM by LC/MS analysis", "type": "ADME", "settings": "5000 µM", "summary_of_the_method": "as §2"}, "Rattus norvegicus [11]": {"system": "Rattus norvegicus", "experiment": "Inhibition of MetAP2 level in Sprague-Dawley rat liver assessed as free enzyme level at 0.3 mg/kg, po by ELISA", "type": "functional, organism-based", "set-up": "dose 0.3 mg/kg", "summary_of_the_method": "as §3"}, "Rattus norvegicus [12]": {"system": "Rattus norvegicus", "experiment": "Inhibition of MetAP2 level in Sprague-Dawley rat liver assessed as free enzyme level at 0.3 mg/kg, iv by ELISA", "type": "functional, organism-based", "set-up": "dose 0.3 mg/kg", "summary_of_the_method": "as §3"}, "Liver [13]": {"system": "Liver", "experiment": "Metabolic stability in mouse liver microsomes assessed as retention time of ((3R,4S,5S,6R)-5-methoxy-4-((2R,3R)-2-methyl-3-(3-methylbut-2-en-1-yl)oxiran-2-yl)-1-oxaspiro[2.5]octan-6-yl ((R)-1-amino-3-hydroxy-3-methyl-1-oxobutan-2-yl)carbamate) at 5 mM by LC/MS analysis", "type": "ADME", "settings": "5000 µM", "summary_of_the_method": "as §2"}, "Liver microsome [14]": {"system": "Liver microsome", "experiment": "Metabolic stability in rat liver microsomes assessed as retention time of ((3R,4S,5S,6R)-4-((2R,3R)-3-((E)-4-hydroxy-3-methylbut-2-en-1-yl)-2-methyloxiran-2-yl)-5-methoxy-1-oxaspiro[2.5]octan-6-yl((R)-1-amino-3-methyl-1-oxobutan-2-yl)carbamate) at 5 mM by LC/MS analysis", "type": "ADME", "settings": "5000 µM", "summary_of_the_method": "as §2"}, "CYP3A5 (Homo sapiens) [15]": {"system": "CYP3A5 (Homo sapiens)", "experiment": "Activity of human recombinant CYP3A5 assessed as ((3R,4S,5S,6R)-5-methoxy-4-((2R,3R)-2-methyl-3-(3-methylbut-2-en-1-yl)oxiran-2-yl)-1-oxaspiro[2.5]octan-6-yl ((R)-1-amino-3-hydroxy-3-methyl-1-oxobutan-2-yl)carbamate) formation", "settings": "recombinant enzyme"}, "CYP3A5 (Homo sapiens) [16]": {"system": "CYP3A5 (Homo sapiens)", "experiment": "Activity of human recombinant CYP3A5 assessed as ((3R,4S,5S,6R)-4-((2R,3R)-3-((E)-4-hydroxy-3-methylbut-2-en-1-yl)-2-methyloxiran-2-yl)-5-methoxy-1-oxaspiro[2.5]octan-6-yl((R)-1-amino-3-methyl-1-oxobutan-2-yl)carbamate) formation", "settings": "recombinant enzyme"}, "CYP3A5 (Homo sapiens) [17]": {"system": "CYP3A5 (Homo sapiens)", "experiment": "Activity of human recombinant CYP3A5 assessed as ((3R,4S,5S,6R)-4-((2R,3R)-3-(((S)-3,3-dimethyloxiran-2-yl)methyl)-2-methyloxiran-2-yl)-5-methoxy-1-oxaspiro[2.5]octan-6-yl ((R)-1-amino-3-methyl-1-oxobutan-2-yl)carbamate) formation", "settings": "recombinant enzyme"}, "CYP3A5 (Homo sapiens) [18]": {"system": "CYP3A5 (Homo sapiens)", "experiment": "Ratio of Vmax to Km for human recombinant CYP3A5 assessed as ((3R,4S,5S,6R)-4-((2R,3R)-3-(((S)-3,3-dimethyloxiran-2-yl)methyl)-2-methyloxiran-2-yl)-5-methoxy-1-oxaspiro[2.5]octan-6-yl ((R)-1-amino-3-methyl-1-oxobutan-2-yl)carbamate) formation", "settings": "recombinant enzyme"}},
  "note": "Calls of active or inactive are those of the source. No cut-off for these calls is given here.",
  "data": [
    {"smiles": "CO[C@@H]1[C@H](OC(=O)N[C@@H](C(N)=O)C(C)C)CC[C@]2(CO2)[C@H]1[C@@]1(C)O[C@@H]1CC=C(C)C", "note": "[PPI-2458]", "values": [
      {"measurement": "Ki", "setting": "Cytochrome P450 3A4", "result": 287, "unit": "µM"},
      {"measurement": "Activity", "setting": "[1]", "result": 2.8, "unit": "%"},
      {"measurement": "Tmax", "setting": "[2]", "result": 0.6, "unit": "h"},
      {"measurement": "AUC(0-inf)", "setting": "[3]", "result": 44.1, "unit": "ng·h/mL"},
      {"measurement": "half-life", "setting": "[4]", "result": 1.6, "unit": "h"},
      {"measurement": "Drug metabolism", "setting": "Liver microsome [5]", "result": "metabolite_detected"},
      {"measurement": "Drug metabolism", "setting": "Liver microsome [6]", "result": "metabolite_detected"},
      {"measurement": "Drug metabolism", "setting": "Liver microsome [7]", "result": "metabolite_detected"},
      {"measurement": "Drug metabolism", "setting": "Liver microsome [8]", "result": "metabolite_detected"},
      {"measurement": "inhibition", "setting": "Rattus norvegicus [9]", "result": "Active"},
      {"measurement": "Drug metabolism", "setting": "Liver [10]", "result": "metabolite_detected"},
      {"measurement": "inhibition", "setting": "Rattus norvegicus [11]", "result": "Active"},
      {"measurement": "inhibition", "setting": "Rattus norvegicus [12]", "result": "Active"},
      {"measurement": "Drug metabolism", "setting": "Liver [13]", "result": "metabolite_detected"},
      {"measurement": "Drug metabolism", "setting": "Liver microsome [14]", "result": "metabolite_detected"},
      {"measurement": "Km", "setting": "CYP3A5 (Homo sapiens) [15]", "result": 17, "unit": "µM"},
      {"measurement": "Km", "setting": "CYP3A5 (Homo sapiens) [16]", "result": 26, "unit": "µM"},
      {"measurement": "Km", "setting": "CYP3A5 (Homo sapiens) [17]", "result": 17, "unit": "µM"},
      {"measurement": "Vmax/Km", "setting": "CYP3A5 (Homo sapiens) [18]", "result": 0.09, "unit": "µL/min"}
    ]}
  ]
}
